Data published in ChEMBL document CHEMBL4387702, “Design and synthesis novel di-carbonyl analogs of curcumin (DACs) act as potent anti-inflammatory agents against LPS-induced acute lung injury (ALI)” (Eur J Med Chem, 2019).
Active and inactive are the calls of the source. No cut-off for these calls is given here.

Key:
[1] = test system: RAW264.7; experiment: Inhibition of MAPK/NFkappaB in ICR mouse RAW264.7 cells assessed as reduction in LPS-induced IL6 production at 10 uM pretreated for 0.5 hrs followed by LPS challenge and measured after 24 hrs by ELISA relative to control; format: cell-based
[2] = test system: RAW264.7; experiment: Cytotoxicity against ICR mouse RAW264.7 cells assessed as effect on cell proliferation at 10 uM after 24 hrs by MTT assay; format: cell-based; conditions: raw264.7, 24 h
[3] = Inhibition of MAPK/NFkappaB in ICR mouse RAW264.7 cells assessed as reduction in LPS-induced TNFalpha production pretreated for 0.5 hrs followed by LPS challenge and measured after 24 hrs by ELISA; format: cell-based
[4] = Stability in pH 7.4 phosphate buffer assessed as compound decomposition measured up to 25 mins by UV-Vis spectroscopy; format: physicochemical; conditions: pH 7.4, 25 min
Procedure, shortened: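 Compound stability was followed by recording UV-visible absorption spectra in phosphate buffer at pH 7.4.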

[5] = biological target: MAP kinase p38 (Mus musculus) (UniProt P47811+O08911+Q9WUI1+Q9Z1B7); experiment: Inhibition of LPS-induced p38 MAPK phosphorylation in ICR mouse RAW264.7 cells at 10 uM preincubated for 0.5 hrs followed by LPS challenge and measured after 30 mins by immunoblotting analysis; format: cell-based
Procedure, shortened: (§1)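 RAW 264.7 cells were pretreated with compound for 0.5 h and then stimulated with LPS for 30 min. Lysates were resolved on 10% or 12% SDS-PAGE and transferred to nitrocellulose. Membranes were blocked in TBS (pH 7.6) with 0.05% Tween 20 and 5% milk. Blots were probed for p-p38, p38, p-ERK, ERK, IκBα and GAPDH, detected with HRP secondaries and ECL.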

[6] = test system: RAW264.7; experiment: Inhibition of LPS-induced ERK phosphorylation in ICR mouse RAW264.7 cells at 10 uM preincubated for 0.5 hrs followed by LPS challenge and measured after 30 mins by immunoblotting analysis; format: cell-based; procedure, shortened: as §1
[7] = test system: RAW264.7; experiment: Inhibition of MAPK/NFkappaB signaling in ICR mouse RAW264.7 cells assessed as reduction in LPS-induced TNF-alpha mRNA expression pretreated for 0.5 hrs followed by LPS challenge and measured after 40 mins by TRIZOL reagent-based RT-qPCR analysis; format: cell-based
Procedure, shortened: (§2)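 RAW 264.7 cells were pretreated with compound for 0.5 h and then activated with LPS. Values were normalized to actin and expressed relative to the LPS group.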

[8] = test system: RAW264.7; experiment: Inhibition of MAPK/NFkappaB signaling in ICR mouse RAW264.7 cells assessed as reduction in LPS-induced IL-6 mRNA expression pretreated for 0.5 hrs followed by LPS challenge and measured after 40 mins by TRIZOL reagent-based RT-qPCR analysis; format: cell-based; procedure, shortened: as §2
[9] = test system: RAW264.7; experiment: Inhibition of MAPK/NFkappaB signaling in ICR mouse RAW264.7 cells assessed as reduction in LPS-induced IL1beta mRNA expression pretreated for 0.5 hrs followed by LPS challenge and measured after 40 mins by TRIZOL reagent-based RT-qPCR analysis; format: cell-based; procedure, shortened: as §2
[10] = test system: Mus musculus; experiment: Antiinflammatory activity in C57BL/6 mouse model of LPS-induced acute lung injury assessed as reduction in total cell count in BALF at 10 mg/kg, ip administered daily for one week prior to LPS challenge and measured after 6 hrs; format: functional, organism-based
Procedure, shortened: (§3)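 C57BL/6 mice (eight per group) received 10 mg/kg i.p. daily for one week; vehicle was 0.9% saline. They were then challenged with intratracheal LPS at 5 mg/kg and sacrificed 6 h later. Endpoints were lung wet/dry weight ratio and total and neutrophil cell counts in BALF, reported as mean ± SEM, n = 6.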

[11] = test system: Mus musculus; experiment: Antiinflammatory activity in C57BL/6 mouse model of LPS-induced acute lung injury assessed as reduction in neutrophil count in BALF at 10 mg/kg, ip administered daily for one week prior to LPS challenge and measured after 6 hrs; format: functional, organism-based; procedure, shortened: as §3
[12] = test system: Mus musculus; experiment: Antiinflammatory activity in C57BL/6 mouse model of LPS-induced acute lung injury assessed as reduction of pathological lesions in lung tissue at 10 mg/kg, ip administered daily for one week prior to LPS challenge and measured after 6 hrs by hematoxylin and eosin staining-based light microscopic analysis; format: functional, organism-based
Procedure, shortened: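 Lungs were taken 6 h after intratracheal LPS (5 mg/kg) from C57BL/6 mice pretreated at 10 mg/kg i.p. daily for one week. Tissue was fixed, embedded in paraffin, sectioned at 5 µm and stained with H&E. Injury features examined were edema, congestion, septal thickening, infiltration and tissue destruction, assessed by light microscopy.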

[13] = test system: Mus musculus; experiment: Antiinflammatory activity in C57BL/6 mouse model of LPS-induced acute lung injury assessed as reduction of LY-6G neutrophil level in lung tissue at 10 mg/kg, ip administered daily for one week prior to LPS challenge and measured after 6 hrs by hematoxylin staining-based immunohistochemistry method; format: functional, organism-based
Procedure, shortened: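 Lungs came from C57BL/6 mice dosed at 10 mg/kg i.p. daily for one week, then given intratracheal LPS 5 mg/kg and harvested at 6 h. Tissue was paraffin-embedded and cut into 5 µm sections. Antigen retrieval used microwaving in 0.01 mol/L citrate (pH 6.0), then 3% H2O2 in methanol for 30 min. Sections took LY-6G or F4/80 primary antibody overnight at 4 °C, secondary at 1:200, DAB development and hematoxylin counterstain.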

[14] = test system: Mus musculus; experiment: Antiinflammatory activity in C57BL/6 mouse model of LPS-induced acute lung injury assessed as reduction in TNF-alpha production in serum at 10 mg/kg, ip administered daily for one week prior to LPS challenge and measured after 6 hrs by ELISA; format: functional, organism-based
Procedure, shortened: (§4)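 In C57BL/6 mice (eight per group), compound was dosed at 10 mg/kg i.p. once daily for a week, with a 0.9% saline vehicle control. LPS 5 mg/kg was given intratracheally and animals were euthanized with chloral hydrate after 6 h. TNF-α and IL-6 in serum and BALF were measured by ELISA. Data are mean ± SEM, n = 6.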

[15] = test system: Mus musculus; experiment: Antiinflammatory activity in C57BL/6 mouse model of LPS-induced acute lung injury assessed as reduction in IL-6 production in serum at 10 mg/kg, ip administered daily for one week prior to LPS challenge and measured after 6 hrs by ELISA; format: functional, organism-based; procedure, shortened: as §4
[16] = test system: Mus musculus; experiment: Antiinflammatory activity in C57BL/6 mouse model of LPS-induced acute lung injury assessed as reduction in IL-6 mRNA expression in lung tissue at 10 mg/kg, ip administered daily for one week prior to LPS challenge and measured after 6 hrs by TRIZOL reagent-based RT-qPCR analysis; format: functional, organism-based
Procedure, shortened: (§5)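 Mouse ALI model with eight C57BL/6 mice per group. Compound was given at 10 mg/kg i.p. daily for one week; controls received 0.9% saline. LPS was instilled intratracheally at 5 mg/kg. Mice were euthanized with chloral hydrate 6 h later and lungs collected. Lung mRNA for each target was quantified by real-time qPCR.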

[17] = test system: Mus musculus; experiment: Antiinflammatory activity in C57BL/6 mouse model of LPS-induced acute lung injury assessed as reduction in VCAM1 mRNA expression in lung tissue at 10 mg/kg, ip administered daily for one week prior to LPS challenge and measured after 6 hrs by TRIZOL reagent-based RT-qPCR analysis; format: functional, organism-based; procedure, shortened: as §5

| IC50 [3] [µM] | Stability [4] | inhibition [5] | Compound | inhibition [1] [%] | Activity [2] | inhibition [6] | inhibition [7] | inhibition [8] | inhibition [9] | Activity [10] | Activity [11] | Activity [12] | Activity [13] | Activity [14] | Activity [15] | Activity [16] | Activity [17] |
| --- | --- | --- | --- | --- | --- | --- | --- | --- | --- | --- | --- | --- | --- | --- | --- | --- | --- |
| 3.69 | Stable | Active | COc1cc(/C=C/C(=O)N2CCC/C(=C\c3cc(OC)c(OC)c(OC)c3)C2=O)ccc1O | 99.3 to 99.7 | Non-Toxic | Active | Active | Active | Active | Active | Active | Active | Active | Active | Active | Active | Active |
| 2.33 | Stable | Active | COc1cc(/C=C/C(=O)N2CCC/C(=C\c3cc(OC)c(OC)c(OC)c3)C2=O)ccc1OC(C)=O | 99.3 to 99.7 | Non-Toxic | Active | Active | Active | Active | Active | Active | Active | Active | Active | Active | Active | Active |
